Results on nine compounds are retold here after ChEMBL document CHEMBL1154974, “Semi-automated high-throughput fluorescent intercalator displacement-based discovery of cytotoxic DNA binding agents from a large compound library” (Bioorg Med Chem Lett, 2010).

pEC50: −log10 of the molar value. *1 amine or outer side, *2 acyl side, *3 side chain or, on linkers, in order; H or OH if unused. Where a SMILES comes first, the peptide text is derived from it. Bridges are numbered along the chain shown (N, C = ends). Roman numbers before positions name the chains, in order. [ ]: non-standard residue; d: D form. Actinocin(1to9) = Cc1c2oc3c(C)ccc(C(=O)[*:2])c3nc-2c(C(=O)[*:1])c(N)c1=O; NMeV = CN[C@H](C(=O)O)C(C)C; Sar = CNCC(=O)O

In experiment [1] the test system is Nucleic Acid. Briefly: Binding affinity to G/C-rich DNA oligonucleotide assessed as change in melting temperature by thermal denaturation assay. The format is nucleic-acid assay.
Experiment [2] deals with Nucleic Acid. Briefly: Binding affinity to calf thymus DNA assessed as decrease in ethidium bromide fluorescence by FID assay. The format is nucleic-acid assay, Bos taurus. In a few lines:
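Concentration-response FID using plate conditions as in the screen (calf thymus DNA, ethidium bromide, Tris buffer). Compound added to final 0.1-50 μM, from gravimetrically prepared stocks. FD50 taken as concentration giving 50% fluorescence decrease within each compound's achievable range; maximum %F decrease measured experimentally.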

The test system of experiment [3] is Nucleic Acid. Briefly: Binding affinity to poly dA/dT DNA assessed as change in melting temperature by thermal denaturation assay. The experiment is classed as nucleic-acid assay.
Experiment [4] relates to Nucleic Acid. As to the kind of experiment: Binding affinity to calf thymus DNA assessed as decrease in ethidium bromide fluorescence at 10 uM by HT-FID assay. The experiment is classed as nucleic-acid assay. As to conditions: Bos taurus.
Experiment [5] in a line: Cytotoxicity against human SF-767 cells assessed as viable cells after 72 hrs by MTT assay. The format is functional. As to conditions: SF767, 72 h, read-out: LC50 (the source's name). A digest of the protocol: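 SF767 glioblastoma cells, 2000 per well, grown 24 h, then exposed to increasing concentrations of compound for 72 h. Viable cells read by MTT with standard protocols. Media-only blank in each treatment group as background. Run in triplicate. LC50 read graphically from plots of % surviving cells against concentration.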
For orientation: Formazan colour is commonly taken as a measure of viable cells.

The term ΔTm denotes the shift of the melting midpoint relative to a reference. A word on the pEC50: it is the EC50 on a negative log10 scale, so that one unit is a factor of ten. For the compound `Cn1cc(NC(=O)c2cc(NC(=O)CNC(=N)N)cn2C)cc1C(=O)NCCC(=N)N` [NETROPSIN], the ΔTm came to 0 °C in experiment [1] and 45 °C in experiment [3]. Moreover, in experiment [2], the pEC50 was 5.29. The Binding Decrease in experiment [4] was 32%.
Consider `Cc1cccn2c(=O)c3cc(C(=O)NCCc4ccccc4)c(=N)n(CCc4ccccc4)c3nc12`, for which the ΔTm was 10 °C in experiment [1] and 0 °C in experiment [3]. In addition, the pEC50 in experiment [2] is 5.11. For the same compound, the Binding Decrease in experiment [4] worked out at 22%. Moreover, the CC50 in experiment [5] was over 25 µM.
As to `Cc1c2oc3c(C)ccc(C(=O)N[C@@H]4C(=O)N[C@H](C(C)C)C(=O)N5CCC[C@H]5C(=O)N(C)CC(=O)N(C)[C@@H](C(C)C)C(=O)O[C@@H]4C)c3nc-2c(C(=O)N[C@@H]2C(=O)N[C@H](C(C)C)C(=O)N3CCC[C@H]3C(=O)N(C)CC(=O)N(C)[C@@H](C(C)C)C(=O)O[C@@H]2C)c(N)c1=O` [DACTINOMYCIN] (I: T[dV]P[Sar][NMeV] / II: T[dV]P[Sar][NMeV]; ester I:1-I:C, II:1-II:C; linker I:N-II:N via Actinocin(1to9)), the ΔTm in experiment [1] was 10 °C; in experiment [3], over 45 °C. In experiment [2], the negative logarithm of the EC50 (pEC50) is 5.37. The Binding Decrease in experiment [4] was determined as 63%.
For `CC(C)c1ccc(CNc2ccc3c(c2)ncn3C)cc1`, the ΔTm was 0 °C in experiment [1] and over 45 °C in experiment [3]. The pEC50 in experiment [2] is 5.36. In experiment [4], the Binding Decrease is 32%. Besides, the CC50 in experiment [5] stood at 10 µM.
Taken in the same sequence, the figures for `CCOC(=O)Cn1c(=N)n(CCOc2cccc(C)c2)c2ccccc21` were 0 °C, over 45 °C, 5.11, 46% and over 50 µM.
The matching figures for `CCc1ccc(C2NCc3ccccc3-n3cccc32)cc1` (stereo not drawn): 0 °C, over 45 °C, 5.03, 36% and 35 µM.
Taken in the same sequence, the figures for `Cc1ccc(Nc2nc(N)nc(CN3CCC(Cc4ccccc4)CC3)n2)cc1` were 0 °C, over 45 °C, 5.26, 32% and 26 µM.
Regarding `CCc1ccc2c(C)nc(NC3=NC(C)(C)C=C(C)N3)nc2c1`, the ΔTm in experiment [1] amounted to 0 °C; in experiment [3], 10 °C. The pEC50 in experiment [2] is 5.11. The Binding Decrease in experiment [4] was 40%. The CC50 in experiment [5] was 2.6 µM.
Taken in the same sequence, the figures for `CC(C)c1ccc(CNCCC(c2ccccc2)c2ccco2)cc1` (stereo not drawn) were 0 °C, over 45 °C, 4.87, 34% and 13 µM.
